The source of these data is ChEMBL document CHEMBL3259708, “Thienoquinolines as novel disruptors of the PKCε/RACK2 protein-protein interaction” (J Med Chem, 2014).

pIC50: −log10 of the molar value. Active and inactive are the calls of the source. No cut-off for these calls is given here.

One assay concerns HeLa. Briefly: Antimigratory activity against human HeLa cells expressing doxycycline-inducible PKCepsilon at 25 uM after 24 hrs by scratch migration assay. In kind it is functional, cell-based. The procedure, abridged:
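HeLa cells carrying doxycycline-inducible constitutively active PKCε grown to log phase; ~1 mm scratch made in monolayer with pipet tip, washed with PBS, then given 2 μg/mL doxycycline plus 25 μM test agent for 24 h; controls untreated or doxycycline plus DMSO; gap closure viewed by microscope.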

In assay [1] the target is Tyrosine-protein kinase BTK (Homo sapiens) (UniProt Q06187). Briefly: Inhibition of BTK (unknown origin) at 25 uM; values are per cent of control.
The target of assay [2] is T1, Protein kinase C epsilon type (Homo sapiens) (UniProt Q02156).
T1 sequence (whole entry): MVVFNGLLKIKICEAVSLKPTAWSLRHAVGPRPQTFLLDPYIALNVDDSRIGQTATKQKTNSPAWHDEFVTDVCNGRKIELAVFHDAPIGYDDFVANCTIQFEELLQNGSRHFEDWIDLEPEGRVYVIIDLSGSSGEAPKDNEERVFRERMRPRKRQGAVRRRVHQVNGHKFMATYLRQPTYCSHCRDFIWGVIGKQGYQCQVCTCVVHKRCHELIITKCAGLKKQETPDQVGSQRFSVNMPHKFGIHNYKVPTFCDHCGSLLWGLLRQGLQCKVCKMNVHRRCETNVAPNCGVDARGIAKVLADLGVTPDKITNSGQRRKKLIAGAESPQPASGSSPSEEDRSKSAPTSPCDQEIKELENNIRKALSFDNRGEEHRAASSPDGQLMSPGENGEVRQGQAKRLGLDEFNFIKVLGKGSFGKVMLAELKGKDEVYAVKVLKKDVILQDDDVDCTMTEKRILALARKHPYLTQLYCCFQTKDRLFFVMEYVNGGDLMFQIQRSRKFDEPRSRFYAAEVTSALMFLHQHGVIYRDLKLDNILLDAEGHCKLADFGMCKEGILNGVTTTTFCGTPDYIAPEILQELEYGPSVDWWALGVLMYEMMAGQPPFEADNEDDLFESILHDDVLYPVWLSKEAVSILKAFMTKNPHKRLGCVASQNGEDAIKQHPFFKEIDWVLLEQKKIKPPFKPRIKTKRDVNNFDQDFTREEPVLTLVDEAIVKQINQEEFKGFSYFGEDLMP
Briefly: Inhibition of PKCepsilon translocation to cell membrane in human PC3 cells at 25 to 50 uM by densitometric analysis. The assay is classed as cell-based. The following applies: PC-3. The procedure, abridged:
(§1)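 PC-3 cells starved 16 h, agent 30 min, then 50 nM TPA 5 min; lysed and split into cytosolic and membrane fractions; Western blot for PKCε, PKCε pSer729 or PKCδ, with IGFI-βR (membrane) and GAPDH (cytosol) loading controls; densitometry of four independent experiments, normalized to control, t test.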

For assay [3], the target named is Protein kinase C delta type (Homo sapiens) (UniProt Q05655). Briefly: Inhibition of PKCdelta translocation to cell membrane in human PC3 cells at 25 to 50 uM by densitometric analysis. The assay is classed as cell-based. The following applies: PC-3. The procedure, abridged: as §1
Assay [4] has as its target T2, Protein kinase C epsilon type (Homo sapiens, UniProt Q02156).
T2 sequence (Q02156 whole entry): T1 sequence (whole entry)
Briefly: (§2) Inhibition of recombinant PKCepsilon (unknown origin)-MBP-tagged RACK2 interaction after 1 hr by ELISA-based assay relative to untreated control. The procedure, abridged: (§3)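 ELISA: plates coated with 100 ng recombinant PKCε in 20 mM Tris-HCl/100 mM NaCl pH 7.5 overnight at 4 °C, blocked with 3% BSA; PKCε activated 10 min at 30 °C with 60 μg/mL phosphatidylserine and 100 nM TPA; RACK2-MBP preincubated with agent 30 min, then 500 ng added for 1 h binding; anti-RACK2/HRP detection, ABTS at 420 nm; four experiments, quadruplicates, normalized to control; IC50 via CalcuSyn.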
Background: ELISA stands for enzyme-linked immunosorbent assay.

Assay [5] addresses T1, Protein kinase C epsilon type (Homo sapiens). Described as §2. The procedure, abridged:
as §3

Assay [6] deals with Mitogen-activated protein kinase 3 (Homo sapiens) (UniProt P27361). Description: Inhibition of ERK1 (unknown origin) at 25 uM; values are per cent of control.
The target of assay [7] is Protein kinase C beta type (Homo sapiens) (UniProt P05771). Briefly: Inhibition of recombinant GST-tagged PKCbeta2 (unknown origin)-His-tagged RACK1 interaction after 1 hr by ELISA-based assay relative to untreated control. The procedure, abridged:
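ELISA: 200 ng His-tagged RACK1 coated overnight at 4 °C; agent added 30 min at room temperature; 500 ng GST-PKCβII activated with CaCl2, phosphatidylserine and TPA for 10 min, then bound 1 h; detected with anti-GST and HRP secondary, ABTS colour at 420 nm.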

Assay [8] concerns the target Protein kinase C alpha type (Homo sapiens) (UniProt P17252). Description: Inhibition of PKCalpha (unknown origin) at 50 uM.
In assay [9] the target is T1, Protein kinase C epsilon type (Homo sapiens). Description: Inhibition of PKCepsilon-induced phosphorylation of MARCKS in human HeLa cells at 50 uM by SDS-PAGE analysis. In kind it is cell-based. The procedure, abridged:
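HeLa cells serum-starved 16 h, treated with 50 μM agent for 30 min with 100 nM TPA for the last 10 min; 150 μg lysate protein on SDS 8–16% gels, blotted for MARCKS pSer152/156 with tubulin loading control; densitometry of three independent experiments.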

Assay [10] deals with Serine/threonine-protein kinase pim-3 (Homo sapiens) (UniProt Q86V86). Description: Inhibition of PIM3 (unknown origin) at 25 uM; values are per cent of control.
Assay [11] deals with T1, Protein kinase C epsilon type (Homo sapiens). Briefly: Inhibition of TPA-induced PKCepsilon translocation to cell membrane in human PC3 cells at 50 uM by immunofluorescence analysis. The assay is classed as cell-based. Conditions: PC-3. The procedure, abridged:
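PC-3 cells on poly-L-lysine coverslips treated with agent 30 min then 100 nM TPA 5 min; fixed in 4% paraformaldehyde/4% sucrose, permeabilized, stained for PKCε with fluorescent secondary, imaged by microscopy; three independent experiments.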

Assay [12] concerns the target Ribosomal protein S6 kinase alpha-3 (Homo sapiens) (UniProt P51812). Briefly: Inhibition of RSK2 (unknown origin) at 25 uM; values are per cent of control.
Assay [13] has as its target Protein kinase C eta type (Homo sapiens) (UniProt P24723). Briefly: Inhibition of PKCeta (unknown origin) at 50 uM.
Assay [14] addresses T1, Protein kinase C epsilon type (Homo sapiens). Briefly: Inhibition of TPA-induced PKCepsilon Ser729 phosphorylation in human PC3 cell membrane at 25 to 50 uM by densitometric analysis. The assay is classed as cell-based. Conditions: PC-3. The procedure, abridged:
as §1

Assay [15] has the same target. Briefly: Inhibition of recombinant PKCepsilon (unknown origin)-MBP-tagged RACK2 interaction at 25 uM after 1 hr by ELISA-based assay relative to untreated control; values are per cent of control.
Assay [16] deals with T2, Protein kinase C epsilon type. Description: (§4) Inhibition of PKCepsilon-induced phosphorylation of Elk1 in human HeLa cells after 4 hrs by luciferase reporter gene assay. In kind it is cell-based. The procedure, abridged: (§5)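 PathDetect HeLa-HLR Elk-1 trans-reporting cells (200 000/well, grown 24 h) starved 16 h in 0.5% FBS medium; agent 30 min, 50 nM TPA 5 min, washed, then 4 h in starvation medium with agent; luciferase read on 20 μg lysate protein; mean ±SD of three experiments normalized to control; IC50 by CalcuSyn.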

Assay [17] has as its target T1, Protein kinase C epsilon type (Homo sapiens). Described as §4. In kind it is cell-based. The procedure, abridged:
as §5

As a reminder, the inhibition is how much of the control response was suppressed. One may read the pIC50 as the IC50 on a negative log10 scale, so that one unit is a factor of ten.

Chain of Protein kinase C eta type (Homo sapiens) (P24723 whole entry): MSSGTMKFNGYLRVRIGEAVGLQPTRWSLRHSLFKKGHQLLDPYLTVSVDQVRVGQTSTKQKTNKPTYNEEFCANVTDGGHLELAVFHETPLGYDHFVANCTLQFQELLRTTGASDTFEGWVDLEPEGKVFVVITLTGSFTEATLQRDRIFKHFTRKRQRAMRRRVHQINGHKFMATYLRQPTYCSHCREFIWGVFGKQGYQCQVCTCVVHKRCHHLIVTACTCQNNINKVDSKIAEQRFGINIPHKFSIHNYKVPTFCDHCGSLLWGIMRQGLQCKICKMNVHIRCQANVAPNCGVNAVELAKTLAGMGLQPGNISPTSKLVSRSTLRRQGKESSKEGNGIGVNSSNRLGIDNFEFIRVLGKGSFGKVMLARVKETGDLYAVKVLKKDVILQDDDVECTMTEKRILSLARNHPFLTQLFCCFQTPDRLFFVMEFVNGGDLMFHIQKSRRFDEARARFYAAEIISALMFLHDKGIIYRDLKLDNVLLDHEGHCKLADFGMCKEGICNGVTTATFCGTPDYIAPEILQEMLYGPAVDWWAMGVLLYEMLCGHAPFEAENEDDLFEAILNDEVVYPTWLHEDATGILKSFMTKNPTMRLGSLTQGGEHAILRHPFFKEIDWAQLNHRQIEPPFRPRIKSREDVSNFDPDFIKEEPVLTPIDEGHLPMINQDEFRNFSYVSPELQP
Chain of Ribosomal protein S6 kinase alpha-3 (Homo sapiens) (P51812 whole entry): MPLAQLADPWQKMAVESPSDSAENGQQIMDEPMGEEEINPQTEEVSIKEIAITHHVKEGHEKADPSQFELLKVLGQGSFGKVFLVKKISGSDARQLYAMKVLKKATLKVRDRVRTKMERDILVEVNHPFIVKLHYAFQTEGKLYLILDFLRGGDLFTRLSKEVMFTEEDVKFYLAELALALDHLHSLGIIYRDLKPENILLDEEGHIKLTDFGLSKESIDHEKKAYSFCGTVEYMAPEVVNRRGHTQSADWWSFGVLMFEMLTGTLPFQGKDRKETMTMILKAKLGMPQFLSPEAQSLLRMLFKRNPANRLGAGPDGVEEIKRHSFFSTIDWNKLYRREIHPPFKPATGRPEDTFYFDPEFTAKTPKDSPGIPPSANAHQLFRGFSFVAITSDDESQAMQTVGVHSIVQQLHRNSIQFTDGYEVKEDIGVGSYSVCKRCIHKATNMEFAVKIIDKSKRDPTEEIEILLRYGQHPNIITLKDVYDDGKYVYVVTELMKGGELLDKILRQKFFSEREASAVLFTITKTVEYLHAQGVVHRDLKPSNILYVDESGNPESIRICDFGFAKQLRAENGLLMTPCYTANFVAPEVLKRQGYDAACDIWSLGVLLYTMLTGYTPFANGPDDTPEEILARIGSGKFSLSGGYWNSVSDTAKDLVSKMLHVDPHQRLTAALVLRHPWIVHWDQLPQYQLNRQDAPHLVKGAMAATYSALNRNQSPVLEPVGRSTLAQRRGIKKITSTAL
Chain of Tyrosine-protein kinase BTK (Homo sapiens) (Q06187 whole entry): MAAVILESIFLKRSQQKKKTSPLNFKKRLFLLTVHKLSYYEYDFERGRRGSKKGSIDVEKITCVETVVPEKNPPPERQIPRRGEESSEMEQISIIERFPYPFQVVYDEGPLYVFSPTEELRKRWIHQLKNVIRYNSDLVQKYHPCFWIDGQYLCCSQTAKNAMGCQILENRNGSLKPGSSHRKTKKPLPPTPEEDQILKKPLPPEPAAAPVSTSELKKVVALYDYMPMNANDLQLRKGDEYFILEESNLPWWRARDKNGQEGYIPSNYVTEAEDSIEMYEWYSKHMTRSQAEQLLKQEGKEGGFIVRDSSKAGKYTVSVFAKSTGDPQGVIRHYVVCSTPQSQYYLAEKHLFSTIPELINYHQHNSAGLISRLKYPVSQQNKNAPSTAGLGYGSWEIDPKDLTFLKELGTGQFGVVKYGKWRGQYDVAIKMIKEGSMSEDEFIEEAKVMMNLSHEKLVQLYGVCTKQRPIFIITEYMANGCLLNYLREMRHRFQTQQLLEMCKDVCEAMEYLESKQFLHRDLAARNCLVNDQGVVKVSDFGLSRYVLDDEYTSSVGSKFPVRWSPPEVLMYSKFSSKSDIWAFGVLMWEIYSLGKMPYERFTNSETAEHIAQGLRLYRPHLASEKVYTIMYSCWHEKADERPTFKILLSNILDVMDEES
Chain of Protein kinase C beta type (Homo sapiens) (P05771 2-671 limits assumed): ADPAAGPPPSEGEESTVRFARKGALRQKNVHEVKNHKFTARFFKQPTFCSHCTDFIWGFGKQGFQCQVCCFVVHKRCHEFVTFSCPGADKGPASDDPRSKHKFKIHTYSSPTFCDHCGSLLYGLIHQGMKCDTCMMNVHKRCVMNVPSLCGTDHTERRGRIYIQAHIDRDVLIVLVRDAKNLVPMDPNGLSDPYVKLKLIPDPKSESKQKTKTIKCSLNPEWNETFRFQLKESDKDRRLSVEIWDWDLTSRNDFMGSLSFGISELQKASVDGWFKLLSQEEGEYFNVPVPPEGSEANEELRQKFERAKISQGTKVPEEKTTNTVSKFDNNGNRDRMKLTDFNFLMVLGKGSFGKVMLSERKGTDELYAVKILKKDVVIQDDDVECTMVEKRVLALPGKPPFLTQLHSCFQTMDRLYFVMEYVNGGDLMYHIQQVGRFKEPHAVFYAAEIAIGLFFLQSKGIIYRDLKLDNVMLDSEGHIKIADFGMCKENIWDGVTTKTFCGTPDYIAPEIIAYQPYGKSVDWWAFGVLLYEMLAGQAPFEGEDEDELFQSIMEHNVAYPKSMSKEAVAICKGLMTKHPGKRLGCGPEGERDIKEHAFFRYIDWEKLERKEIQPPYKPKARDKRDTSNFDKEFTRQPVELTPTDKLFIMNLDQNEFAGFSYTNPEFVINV
Chain of Protein kinase C delta type (Homo sapiens) (Q05655 whole entry, looked up): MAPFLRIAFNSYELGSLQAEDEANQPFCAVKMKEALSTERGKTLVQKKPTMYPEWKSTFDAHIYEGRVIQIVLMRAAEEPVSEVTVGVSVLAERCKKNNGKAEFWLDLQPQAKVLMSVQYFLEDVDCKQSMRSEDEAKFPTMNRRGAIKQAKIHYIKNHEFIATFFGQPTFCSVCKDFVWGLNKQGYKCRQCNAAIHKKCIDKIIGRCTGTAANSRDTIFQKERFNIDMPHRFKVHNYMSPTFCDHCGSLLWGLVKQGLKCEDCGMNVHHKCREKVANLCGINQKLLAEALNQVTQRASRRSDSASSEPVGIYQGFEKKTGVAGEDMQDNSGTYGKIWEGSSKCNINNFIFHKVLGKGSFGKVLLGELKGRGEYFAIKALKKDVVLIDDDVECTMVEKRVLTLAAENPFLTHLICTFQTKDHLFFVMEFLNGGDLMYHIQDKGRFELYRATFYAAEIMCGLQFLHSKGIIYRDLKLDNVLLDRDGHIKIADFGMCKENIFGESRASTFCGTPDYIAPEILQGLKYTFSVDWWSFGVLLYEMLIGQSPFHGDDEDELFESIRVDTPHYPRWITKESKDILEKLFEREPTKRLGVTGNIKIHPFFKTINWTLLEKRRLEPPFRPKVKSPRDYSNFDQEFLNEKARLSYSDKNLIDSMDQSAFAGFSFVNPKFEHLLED
Chain of Mitogen-activated protein kinase 3 (Homo sapiens) (P27361 whole entry): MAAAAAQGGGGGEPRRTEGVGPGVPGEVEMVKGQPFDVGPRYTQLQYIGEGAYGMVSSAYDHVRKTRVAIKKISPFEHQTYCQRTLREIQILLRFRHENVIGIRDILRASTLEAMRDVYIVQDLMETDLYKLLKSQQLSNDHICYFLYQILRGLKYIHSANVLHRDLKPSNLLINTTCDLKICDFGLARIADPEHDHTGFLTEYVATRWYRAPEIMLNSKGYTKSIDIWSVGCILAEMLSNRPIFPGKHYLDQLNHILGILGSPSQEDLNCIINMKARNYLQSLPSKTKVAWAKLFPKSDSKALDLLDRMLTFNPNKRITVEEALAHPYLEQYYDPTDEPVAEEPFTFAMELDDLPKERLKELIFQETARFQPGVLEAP

Turning to `CC(=O)c1cccc(NC(=O)c2sc3nc4cc5c(cc4cc3c2N)OCCO5)c1`, the inhibition result (in the assay with HeLa; in assay [2]; in assay [9]; in [11]) was “Active” in each case. The residual activity in [1] is 42%; in assay [6], 55%; in [10], 46%; in assay [12], 27%; in assay [15], 13.3%. In addition, the inhibition entry in assay [3], in assay [7] and in assay [14] was “inactive” in each case. Further, the pIC50 in [4] is 5.23; in [16] it was 4.95. For the same compound, the inhibition result in assay [5] was “Dose-dependent effect”; in [8], 80%; in [13], 80%; in assay [17] it was “Dose-dependent effect”.
